Paper PMC6873108 (Journal of Medicinal Chemistry, 2019)
“Also recorded” adds a separate entry of the source. Values belong to the compound of their own block, whether it stands above or below them.

Assays:
[1] = cited from earlier work
[2] = mice; as reported; cited from earlier work
[3] = system: P. aeruginosa PA14; settings: vs DMSO control; cited from earlier work
[4] = Plasma stability assay; assay type: in vitro ADME, mouse; settings: 25 μM, 37 °C, period of 120 min
Procedure, shortened: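 Test compound (DMSO stock) spiked into mouse plasma (pH 7.4) at final 25 μM and incubated at 37 °C. Samples taken at 0, 15, 30, 60, 90 and 120 min, extracted with methanol containing internal standard (5 min shaking), centrifuged, and supernatants analyzed by reversed-phase C18 HPLC (water/acetonitrile + 0.1% formic acid gradient). Controls were procaine, propoxycaine and procainamide at 250 μM.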

[5] = biological target: LecBPAO1 (Pseudomonas aeruginosa, UniProt Q9HYN5); assay: Isothermal titration calorimetry; assay type: binding; settings: ITC, 25 °C, mean
[6] = biological target: T1, LecBPA14 (Pseudomonas aeruginosa, UniProt A0A0H2ZE85); settings: ITC, 25 °C, mean
T1 sequence (A0A0H2ZE85 2-115): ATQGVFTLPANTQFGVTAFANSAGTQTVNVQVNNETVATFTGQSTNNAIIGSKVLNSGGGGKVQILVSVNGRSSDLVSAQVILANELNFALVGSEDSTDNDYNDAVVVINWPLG

[7] = system: mCherry-expressing P. aeruginosa; assay: Bacterial growth by total fluorescence intensity; assay type: cell-based, Pseudomonas aeruginosa; settings: 100 μM, 23 h, vs DMSO control
[8] = biological target: T1, LecBPA14; settings: read-out: LecBPA14 IC50; previously published; cited from earlier work
[9] = Plasma protein binding; assay type: in vitro ADME, mouse; settings: murine plasma, 100 μM, 37 °C, 2 h
[10] = system: Hep G2 cells; assay: MTT assay; assay type: cell-based, human; settings: up to 100 μM, 24 h
Procedure, shortened: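 Hep G2 cells grown in DMEM + 10% heat-inactivated FCS (37 °C, 5% CO2) to 75% confluency, then exposed 24 h to compound (0.01–100 μM; DMSO stock diluted in PBS, final 0.1% DMSO). Controls: vehicle, medium, and cells lysed with 0.5% Triton X-100. After two washes, MTT (final 1 mg/mL) for 3 h, then 0.04 M HCl/2-propanol for 15 min at room temperature. A560 read against 670 nm reference; normalized as (A–B)/(C–B) to Triton and vehicle controls.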

LecBPAO1, sequence (Q9HYN5 2-115 limits assumed): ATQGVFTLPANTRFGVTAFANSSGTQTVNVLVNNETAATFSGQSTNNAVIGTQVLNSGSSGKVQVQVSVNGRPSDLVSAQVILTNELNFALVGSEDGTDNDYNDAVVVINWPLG

Compound: C[C@@H]1O[C@H](CNS(=O)(=O)c2cccs2)[C@@H](O)[C@H](O)[C@@H]1O [Compound 7]
metabolic stability against liver microsomes and murine plasma [1]: good metabolic stability
toxicity in a murine pharmacokinetics model [2]: nontoxic

Compound: CO[C@@H]1O[C@@H](C)[C@@H](O)[C@@H](O)[C@@H]1O [Compound 42, methyl α-L-fucoside]
effect on biofilm formation [3]: nonsignificant effect

Compound: Cc1cc(C)c(S(=O)(=O)NC[C@H]2O[C@@H](C)[C@@H](O)[C@@H](O)[C@@H]2O)c(C)c1 [Compound 6]
metabolic stability against liver microsomes and murine plasma [1]: good metabolic stability
toxicity in a murine pharmacokinetics model [2]: nontoxic

Compound: COc1ccc(/C=C/C(=O)NC[C@H]2O[C@@H](C)[C@@H](O)[C@@H](O)[C@@H]2O)cc1OC [Compound 5]
IC50 [8]: 2800 nM

Compound: CO[C@H]1O[C@H](CO)[C@@H](O)[C@H](O)[C@@H]1O [Compound 1, methyl α-D-mannoside]
effect on biofilm formation [3]: nonsignificant effect

Continued, in another order:

stability in murine plasma [4]: fully stable
Compound: C[C@@H]1O[C@H](CNS(=O)(=O)c2cc(Cl)c(Cl)s2)[C@@H](O)[C@H](O)[C@@H]1O [Compound 27, N-β-L-Fucopyranosylmethyl 4,5-Dichloro-2-thiophenesulfonamide]

-TΔS LecBPAO1 [5]: 3.23 kcal/mol
ΔH LecBPAO1 [5]: -11.3 kcal/mol
stability in murine plasma [4]: fully stable
-TΔS LecBPA14 [6]: 0.789 kcal/mol
ΔH LecBPA14 [6]: -9.66 kcal/mol
Compound: Cc1cc(S(=O)(=O)NC[C@H]2O[C@@H](C)[C@@H](O)[C@@H](O)[C@@H]2O)c(C)s1 [Compound 22, N-β-L-Fucopyranosylmethyl 2,5-Dimethyl-3-thiophenesulfonamide]
bacterial growth (total fluorescence intensity) [7]: comparable densities

stability in murine plasma [4]: fully stable
Compound: Cc1ccc(S(=O)(=O)NC[C@H]2O[C@@H](C)[C@@H](O)[C@@H](O)[C@@H]2O)s1 [Compound 23, N-β-L-Fucopyranosylmethyl 5-Methyl-2-thiophenesulfonamide]

stability in murine plasma [4]: fully stable
Compound: Cc1oncc1S(=O)(=O)NC[C@H]1O[C@@H](C)[C@@H](O)[C@@H](O)[C@@H]1O [Compound 17, N-β-L-Fucopyranosylmethyl 5-Methyl-4-isoxazolesulfonamide]

stability in murine plasma [4]: fully stable
Compound: C[C@@H]1O[C@H](CNS(=O)(=O)c2ccc(C#Cc3ccccc3)s2)[C@@H](O)[C@H](O)[C@@H]1O [Compound 29, N-β-L-Fucopyranosylmethyl 5-Phenylethynyl-2-thiophenesulfonamide]
plasma protein binding (in words) [9]: highly bound; also recorded: very high plasma protein binding
bacterial growth (total fluorescence intensity) [7]: comparable densities
toxicity to Hep G2 cells (in words) [10]: weak toxicity; also recorded: moderate mammalian cytotoxicity
